Experiment [1] concerns the target T1, Neutrophil elastase (Homo sapiens) (UniProt P08246).
T1 sequence (whole entry): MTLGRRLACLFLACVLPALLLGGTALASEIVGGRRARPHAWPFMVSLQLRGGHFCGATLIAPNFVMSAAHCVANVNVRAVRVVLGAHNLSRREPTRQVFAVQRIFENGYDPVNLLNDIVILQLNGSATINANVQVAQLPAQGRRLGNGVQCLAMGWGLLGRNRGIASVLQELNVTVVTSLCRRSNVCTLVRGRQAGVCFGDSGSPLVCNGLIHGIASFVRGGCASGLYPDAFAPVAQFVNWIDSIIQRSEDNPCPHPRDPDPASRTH
Kind of experiment: Inhibition of Human Leukocyte Elastase, activity is expressed as biomolecular rate constant. The method, boiled down:
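Spectrophotometric assay at 25 °C with continuous monitoring of p-nitroaniline release at 410 nm from succinyl-Ala-Ala-Pro-Ala-p-nitroanilide. Activity given as the bimolecular rate constant kobs/[I] in M-1 s-1 (±SE).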

For experiment [2], the target named is T1, Neutrophil elastase (Homo sapiens). Nature of the experiment: Inhibition of Human Leukocyte Elastase induced lung hemorrhage in hamsters expressed as % inhibition (mean of 4 animals). As to conditions: concentration not given here. The class given is functional. Also on record: concentration or dose not given beside the values. In a few lines:
(§1)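 Hamster lung hemorrhage model: inhibitor given orally at 30 mg/kg (some at 50 mg/kg) 30 min before instillation of HLE into the lung. Hemorrhage measured 3 h after instillation as hemoglobin content of lung lavage fluid, read spectrophotometrically. Reported as % inhibition, mean of four animals (±SD).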

The next experiment has as its system Cricetinae gen. sp. Kind of experiment: Inhibition of Human Leukocyte Elastase induced Lung Hemorrhage in Hamsters expressed as % inhibition (mean of 4 animals). Type of experiment: functional, Cricetulus griseus. In a few lines:
as §1

Broadly, the inhibition is the drop in the measured response relative to a control, in per cent. Broadly, the Inhibition is the percentage by which the read-out fell short of the control.

Regarding `CCC1(CC)C(=O)N(C(=O)NCc2ccccc2)C1Oc1cccc(NC(=O)CCC(=O)O)c1` (centres undefined), the k obs / 1 in experiment [1] amounted to 2700 M⁻¹ s⁻¹.
On the same count and under the same terms, then `CCC1(CC)C(=O)N(C(=O)NCc2ccccc2)C1N1N=CC=CN1Cc1ccccc1` (centres undefined), with 650 M⁻¹ s⁻¹; and `CCC1(CC)C(=O)N(C(=O)NCc2ccccc2)C1Oc1ccc([N+](=O)[O-])cc1` (centres undefined), with 6800 M⁻¹ s⁻¹; and `CCC1(CC)C(=O)N(C(=O)NCc2ccccc2)C1Oc1cc(C)c(C(=O)O)c(C)c1` (centres undefined), with 24 M⁻¹ s⁻¹.
For `CCC1(CC)C(=O)N(C(=O)NCc2ccccc2)C1Oc1cccnc1` (centres undefined), in experiment [1], the k obs / 1 turned out to be 1620 M⁻¹ s⁻¹. Moreover, the inhibition in experiment [2] amounted to 46%.
In the same order, the values of `CCC1(CC)C(=O)N(C(=O)NCc2ccccc2)C1Oc1ccc(NC(=O)CCC(=O)O)cc1` (centres undefined) are 2330 M⁻¹ s⁻¹ and -3%.
For `CCC1(CC)C(=O)N(C(=O)NCc2ccccc2)C1n1ccnc1` (centres undefined) the same measures were 200 M⁻¹ s⁻¹ and 55%.
For `CCC1(CC)C(=O)N(C(=O)NCc2ccccc2)C1Oc1ccccc1NC(C)=O` (centres undefined) the same measures were 270 M⁻¹ s⁻¹ and 24%.
For `CCC1(CC)C(=O)N(C(=O)NCc2ccccc2)C1Oc1cccc(CC(=O)O)c1` (centres undefined), the k obs / 1 in experiment [1] is 1200 M⁻¹ s⁻¹. The inhibition in experiment [2] came out at 67%.
Molecule `CCC1(CC)C(=O)N(C(=O)NCc2ccccc2)C1Oc1cccc(NC(C)=O)c1` (centres undefined) yielded a k obs / 1 in experiment [1] of 1700 M⁻¹ s⁻¹.
`CCC1(CC)C(=O)N(C(=O)NCc2ccccc2)C1Oc1ccc(C(=O)CCC(=O)O)cc1` (centres undefined) displayed a k obs / 1 in experiment [1] of 5000 M⁻¹ s⁻¹. In experiment [2], the inhibition turned out to be 85%.
In experiment [1], `CCC1(CC)C(=O)N(C(=O)NCc2ccccc2)C1Oc1ccc(SC)cc1` (centres undefined) displayed a k obs / 1 of 3500 M⁻¹ s⁻¹. In addition, in experiment [2], the inhibition was found to be 2%.
As to `CCC1(CC)C(=O)N(C(=O)NCc2ccccc2)C1Oc1cccc(C(=O)O)c1` (centres undefined), the k obs / 1 in experiment [1] worked out at 1800 M⁻¹ s⁻¹. Further, the inhibition in experiment [2] amounted to 33%.
Molecule `CCC1(CC)C(=O)N(C(=O)NCc2ccccc2)C1Oc1ccc(CC(NC(=O)c2ccccc2)C(=O)O)cc1` (centres undefined) had a k obs / 1 in experiment [1] of 5110 M⁻¹ s⁻¹.
For the molecule `CCC1(CC)C(=O)N(C(=O)NCc2ccccc2)C1Oc1ccc(CN(C)C)cc1` (centres undefined), in experiment [1], the k obs / 1 was 1600 M⁻¹ s⁻¹. In experiment [2], the inhibition turned out to be 0%.
In experiment [1], `CCC1(CC)C(=O)N(C(=O)NCc2ccccc2)C1Oc1ccc(C(=O)N2CCC[C@@H]2C(=O)O)cc1` (some centres undefined) yielded a k obs / 1 of 2900 M⁻¹ s⁻¹.
In experiment [1], `CCC1(CC)C(=O)N(C(=O)NCc2ccccc2)C1OCC(=O)O` (centres undefined) gave a k obs / 1 of 160 M⁻¹ s⁻¹. In experiment [2], the inhibition is 6%.
Molecule `CCC1(CC)C(=O)N(C(=O)NCc2ccccc2)C1Oc1ccc(CCC(=O)O)cc1` (centres undefined) yielded a k obs / 1 in experiment [1] of 2440 M⁻¹ s⁻¹. Further, the inhibition in experiment [2] was 60%.
`CCC1(CC)C(=O)N(C(=O)NCc2ccccc2)C1Oc1ccc(CC(N)C(=O)O)cc1` (centres undefined) gave a k obs / 1 in experiment [1] of 2540 M⁻¹ s⁻¹.
`CCC1(CC)C(=O)N(C(=O)NCc2ccccc2)C1Oc1ccccc1CC(=O)O` (centres undefined) returned a k obs / 1 in experiment [1] of 44 M⁻¹ s⁻¹. Also, the inhibition in experiment [2] was 45%.
For `CCC1(CC)C(=O)N(C(=O)NCc2ccccc2)C1Oc1ccc(C[N+](C)(C)C)cc1` (centres undefined) the same measures were 2430 M⁻¹ s⁻¹ and 4%.
For `CCC1(CC)C(=O)N(C(=O)NCc2ccccc2)C1Oc1ccc(C(=O)O)c2ccccc12` (centres undefined) the same measures were 2000 M⁻¹ s⁻¹ and 15%.
In experiment [1], `CCC1(CC)C(=O)N(C(=O)NCc2ccccc2)C1C(=O)c1ccccc1` (centres undefined) yielded a k obs / 1 of 22 M⁻¹ s⁻¹.
For `CCC1(CC)C(=O)N(C(=O)NCc2ccccc2)C1Oc1ccc(CC(NC(=O)CCC(=O)O)C(=O)O)cc1` (centres undefined), the k obs / 1 in experiment [1] amounted to 900 M⁻¹ s⁻¹. Moreover, the inhibition in experiment [2] came to 7%.
The molecule `CCC1(CC)C(=O)N(C(=O)NCc2ccccc2)C1Sc1nnnn1C` (centres undefined) showed a k obs / 1 in experiment [1] of 3760 M⁻¹ s⁻¹. The molecule also showed an Inhibition with Cricetinae gen. sp. of 26%.
`CCC1(CC)C(=O)N(C(=O)NCc2ccccc2)C1Oc1ccc(C(=O)NS(=O)(=O)c2ccc(Cl)cc2)cc1` (centres undefined): in experiment [1], the k obs / 1 was found to be 6900 M⁻¹ s⁻¹. Moreover, in experiment [2], the inhibition came to 11%.
The molecule `CCC1(CC)C(=O)N(C(=O)NCc2ccccc2)C1Oc1ccccc1NC(=O)CCC(=O)O` (centres undefined) returned a k obs / 1 in experiment [1] of 70 M⁻¹ s⁻¹.
On the same count and under the same terms, to `CCC1(CC)C(=O)N(C(=O)NCc2ccccc2)C1OCc1ccc(C(=O)O)cc1` (centres undefined) belongs 54 M⁻¹ s⁻¹.
`CCC1(CC)C(=O)N(C(=O)NCc2ccccc2)C1Oc1ccc(S(C)(=O)=O)cc1` (centres undefined) returned a k obs / 1 in experiment [1] of 4500 M⁻¹ s⁻¹. Besides, the inhibition in experiment [2] was determined as 16%.
The molecule `CCC1(CC)C(=O)N(C(=O)NCc2ccccc2)C1OCC(O)CO` (centres undefined) came in with a k obs / 1 in experiment [1] of 800 M⁻¹ s⁻¹. Moreover, the inhibition in experiment [2] stood at 46%.
In the case of `CCC1(CC)C(=O)N(C(=O)NCc2ccccc2)C1Oc1ccc(C(=O)O)c(C(=O)O)c1` (centres undefined), the k obs / 1 in experiment [1] was 570 M⁻¹ s⁻¹.
`CCC1(CC)C(=O)N(C(=O)NCc2ccccc2)C1N1C=NC=CN1` (centres undefined) had a k obs / 1 in experiment [1] of 246 M⁻¹ s⁻¹. For the same molecule, the inhibition in experiment [2] amounted to 72%.
Take `CCC1(CC)C(=O)N(C(=O)NCc2ccccc2)C1Oc1ccccc1` (centres undefined): the k obs / 1 in experiment [1] was determined as 1900 M⁻¹ s⁻¹.
`CCC1(CC)C(=O)N(C(=O)NCc2ccccc2)C1Oc1cccc([N+](=O)[O-])c1` (centres undefined) gave a k obs / 1 in experiment [1] of 4800 M⁻¹ s⁻¹.
Turning to `CCC1(CC)C(=O)N(C(=O)NCc2ccccc2)C1n1ccccc1=O` (centres undefined), the k obs / 1 in experiment [1] was found to be 360 M⁻¹ s⁻¹. In experiment [2], the inhibition is 29%.
In experiment [1], `CCC1(CC)C(=O)N(C(=O)NCc2ccccc2)C1Oc1ccc([S+](C)[O-])cc1` (centres undefined) displayed a k obs / 1 of 4200 M⁻¹ s⁻¹.
In turn, `CCC1(CC)C(=O)N(C(=O)NCc2ccccc2)C1Oc1ccc2cc(C(=O)O)ccc2c1` (centres undefined) displayed a k obs / 1 in experiment [1] of 5600 M⁻¹ s⁻¹. For the same molecule, the inhibition in experiment [2] amounted to 28%.
In experiment [1], `CCC1(CC)C(=O)N(C(=O)NCc2ccccc2)C1Oc1ccccc1[N+](=O)[O-]` (centres undefined) showed a k obs / 1 of 890 M⁻¹ s⁻¹.
In experiment [1], `CCC1(CC)C(=O)N(C(=O)NCc2ccccc2)C1Oc1ccc(/C=C/C(=O)O)cc1` (centres undefined) gave a k obs / 1 of 1600 M⁻¹ s⁻¹. Also, the inhibition in experiment [2] amounted to 61%.
For `CCC1(CC)C(=O)N(C(=O)NCc2ccccc2)C1Oc1ccc(C(=O)O)cc1` (centres undefined), in experiment [2], the inhibition amounted to 68%.
Regarding `CCC1(CC)C(=O)N(C(=O)NCc2ccccc2)C1Sc1cccnc1` (centres undefined), in experiment [1], the k obs / 1 came out at 250 M⁻¹ s⁻¹. Besides, in experiment [2], the inhibition was -5%.
Take `CCC1(CC)C(=O)N(C(=O)NCc2ccccc2)C1Oc1ccc(NC(C)=O)cc1` (centres undefined): the k obs / 1 in experiment [1] came to 3500 M⁻¹ s⁻¹.
With `CCC1(CC)C(=O)N(C(=O)NCc2ccccc2)C1Oc1ccc(C(O)C(=O)O)cc1` (centres undefined), the k obs / 1 in experiment [1] worked out at 2100 M⁻¹ s⁻¹. For the same molecule, the inhibition in experiment [2] is 36%.
In experiment [1], `CCC1(CC)C(=O)N(C(=O)NCc2ccccc2)C1Oc1c(C)cc(C(=O)O)cc1C` (centres undefined) displayed a k obs / 1 of 750 M⁻¹ s⁻¹.
